Laboratory results reported in ChEMBL document CHEMBL1130044, “Design, synthesis, and evaluation of tetrahydropyrimidinones as an example of a general approach to nonpeptide HIV protease inhibitors” (J Med Chem, 1997).

Experiments:
[1] = target: Human immunodeficiency virus type 1 protease (Human immunodeficiency virus 1, UniProt Q72874); test: Binding affinity against HIV protease
How it was run: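 HIV protease inhibition measured as cleavage of a fluorescent substrate, with the cleavage products quantified by HPLC. Ki values were derived from this assay.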

[2] = test system: Human immunodeficiency virus type 1 (RF/HAT ISOLATE); test: Reduction in HIV viral RNA concentration by 90% in MT-2 cells infected with HIV-1RF.; assay type: functional; settings: Human immunodeficiency virus 1, RF, MT2
How it was run: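 MT-2 cells infected with HIV-1RF; viral RNA transcript accumulation measured 3 days post-infection; value is the compound concentration lowering viral RNA by 90% from the reference level.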

[3] = test system: MT2; test: Concentration required to reduce HIV viral RNA concentration by 90% in MT-2 cells infected with HIV-1RF was determined; settings: Homo sapiens

| IC90 [3] [nM] | SMILES | Ki [1] [nM] | IC90 [2] [nM] |
| --- | --- | --- | --- |
|  | O=C1N(Cc2cccc(CO)c2)[C@@H](CCc2ccccc2)[C@H](O)[C@H](Cc2ccccc2)N1Cc1cccc(CO)c1 | 550 | > 5000 |
|  | N#Cc1cccc(CN2C(=O)N(Cc3cccc(C#N)c3)[C@H](Cc3ccccc3)[C@H](O)[C@H]2CCc2ccccc2)c1 | 11 | 1600 |
|  | O=C1N(CC2CC2)[C@H](CCc2ccccc2)[C@@H](O)[C@@H](Cc2ccccc2)N1CC1CC1 | 3.8 | 5200 |
|  | O=C1N(Cc2cccc(O)c2)[C@H](CCc2ccccc2)[C@@H](O)[C@@H](Cc2ccccc2)N1Cc1cccc(O)c1 | 0.3 | 115 |
|  | N=C(NO)c1cccc(CN2C(=O)N(Cc3cccc(/C(N)=N/O)c3)[C@H](CCc3ccccc3)[C@@H](O)[C@H]2Cc2ccccc2)c1 |  | 49 |
|  | CNc1cccc(CN2C(=O)N(Cc3cccc(NC)c3)[C@H](Cc3ccccc3)[C@H](O)[C@H]2CCc2ccccc2)c1 | 4.9 | 328 |
|  | O=C1N(Cc2ccc(CO)cc2)[C@H](CCc2ccccc2)[C@@H](O)[C@@H](Cc2ccccc2)N1Cc1ccc(CO)cc1 | 2.5 | 3600 |
|  | N=C(NO)c1cccc(CN2C(=O)N(Cc3cccc(/C(N)=N\O)c3)[C@@H](CCc3ccccc3)[C@H](O)[C@@H]2Cc2ccccc2)c1 |  | > 5000 |
|  | NC(=O)c1cccc(CN2C(=O)N(Cc3cccc(C(N)=O)c3)[C@@H](Cc3ccccc3)[C@@H](O)[C@@H]2CCc2ccccc2)c1 | 4800 | > 5000 |
|  | COC(=O)c1cccc(CN2C(=O)C(=O)N(Cc3cccc(C(=O)OC)c3)[C@H](Cc3ccccc3)[C@H](O)[C@H]2CCc2ccccc2)c1 | 40 |  |
|  | Nc1ccc(CN2C(=O)N(Cc3ccc(N)c(F)c3)[C@H](Cc3ccccc3)[C@H](O)[C@H]2CCc2ccccc2)cc1F | 8 | 540 |
| 260 | O=C1N(Cc2ccc3ccccc3c2)C(Cc2ccccc2)P(=O)(O)C(Cc2ccccc2)N1Cc1ccc2ccccc2c1 (stereo unspecified) |  |  |
|  | COC(=O)c1cccc(CN2C(=O)N(Cc3cccc(C(=O)OC)c3)[C@@H](Cc3ccccc3)[C@@H](O)[C@@H]2CCc2ccccc2)c1 |  | > 5000 |
|  | Nc1cc(CN2C(=O)N(Cc3ccc(F)c(N)c3)[C@H](Cc3ccccc3)[C@H](O)[C@H]2CCc2ccccc2)ccc1F | 0.25 | 36 |
|  | O=C1N(Cc2cccc(CO)c2)[C@H](CCc2ccccc2)[C@@H](O)[C@@H](Cc2ccccc2)N1Cc1cccc(CO)c1 | 0.49 | 109 |
| 80000 | O=C1N(Cc2ccccc2)[C@@H](Cc2ccccc2)C(O)[C@H](Cc2ccccc2)N1Cc1ccccc1 |  |  |
|  | O=C1N(Cc2ccccc2)[C@H](CCc2ccccc2)[C@@H](O)[C@@H](Cc2ccccc2)N1Cc1ccccc1 | 15 | 2800 |
|  | COC(=O)c1ccc(CN2C(=O)N(Cc3ccc(C(=O)OC)cc3)[C@H](Cc3ccccc3)[C@H](O)[C@H]2CCc2ccccc2)cc1 | 1970 | > 5000 |
|  | O=C1N(Cc2cccc(O)c2)[C@H](Cc2ccccc2)C(O)[C@@H](Cc2ccccc2)N1Cc1cccc(O)c1 | 33 |  |
|  | COC(=O)c1cccc(CN2C(=O)N(Cc3cccc(C(=O)OC)c3)[C@H](Cc3ccccc3)[C@H](O)[C@H]2CCc2ccccc2)c1 |  | > 5000 |
|  | N#Cc1cccc(CN2C(=O)N(Cc3cccc(C#N)c3)[C@@H](Cc3ccccc3)[C@@H](O)[C@@H]2CCc2ccccc2)c1 | 8000 | > 5000 |
|  | NC(=O)c1cccc(CN2C(=O)N(Cc3cccc(C(N)=O)c3)[C@H](Cc3ccccc3)[C@H](O)[C@H]2CCc2ccccc2)c1 | 0.088 | 35 |
|  | Nc1cccc(CN2C(=O)N(Cc3cccc(N)c3)[C@H](Cc3ccccc3)[C@H](O)[C@H]2CCc2ccccc2)c1 | 1.7 | 365 |
|  | NC(=O)c1cc(CN2C(=O)N(Cc3ccc(F)c(C(N)=O)c3)[C@H](Cc3ccccc3)[C@H](O)[C@H]2CCc2ccccc2)ccc1F | 1.4 | 490 |
|  | O=C1N[C@H](CCc2ccccc2)[C@@H](O)[C@@H](Cc2ccccc2)N1 |  | > 5000 |
